Source: PubChem
DDE Tn7 FP inh: inhibitors of Tn7 peptide binding to fibrin DD(E), primary screen, biochemical, fluorescence polarization, human fibrin, Tn7 probe; Fibrinogen beta chain (Homo sapiens), P02675; FP displacement of FITC-Tn7 peptide from fibrin DD(E); 0% = median of compound wells per plate; inhibition, % at 8.3 µM; actives 0.13% (n = 370,000);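 active = inhibition above the mean of compounds falling within the control limits plus 3 SD of them, cut at about 14% in these data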
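Assay system: human fibrin DD(E). Input: DD(E) 2 µM final. Medium: Tris buffer with calcium and detergent, pH 7.8. Compound dosing: single point at 8.3 µM. Timing: 10 min plus 3 h, room temperature. Technique: fluorescence polarization of the labelled Tn7 tracer. Read-out: percent inhibition. Replicates: singlicate testing.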
ARNT-TACC3 inh: disruptors of ARNT/TACC3 protein interaction, primary screen, biochemical, AlphaScreen, single concentration. AID 623870, 2012. AlphaScreen His-ARNT PAS-B/GST-TACC3 binding, luminescence; TACC3 fragment carries E629A point mutation. actives 0.66% (n = 390,000). inhibition, % at 9.99 µM. Transforming acidic coiled-coil-containing protein 3 (Homo sapiens), Q9Y6A5;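 active = mean inhibition of replicates at least 50% and at least half of replicates each reaching 50%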
Tn6 DDE FP: inhibitors of Tn6 peptide binding to fibrin DD(E), primary screen, biochemical, fluorescence polarization, human fibrin, Tn6 probe. Fibrin DD(E) TRITC-Tn6 fluorescence polarization displacement. inhibition, % at 8.3 µM. actives 0.21% (n = 370,000). AID 720509, 2013;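 active = inhibition above a per-campaign cutoff: mean of compounds within control limits plus 3 SD, cut at about 15% in these data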
GRK2 aptamer HTS: compounds blocking aptamer binding on GRK2 – biochemical, human GRK2, bead flow cytometry, HTS, primary screen | Beta-adrenergic receptor kinase 1 (Homo sapiens), P25098 | FAM-aptamer displacement from GRK2 | inhibition of aptamer binding, % at 10 µM | actives 0.59% (n = 330,000) | AID 488847, 2010;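 active = inhibition of aptamer binding above 40%, roughly 3 SD of noise, on plates passing a quality check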;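 note: median bead fluorescence of bound FAM aptamer so fluorescent compounds give negative values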
Target sequence (P25098 whole entry, looked up): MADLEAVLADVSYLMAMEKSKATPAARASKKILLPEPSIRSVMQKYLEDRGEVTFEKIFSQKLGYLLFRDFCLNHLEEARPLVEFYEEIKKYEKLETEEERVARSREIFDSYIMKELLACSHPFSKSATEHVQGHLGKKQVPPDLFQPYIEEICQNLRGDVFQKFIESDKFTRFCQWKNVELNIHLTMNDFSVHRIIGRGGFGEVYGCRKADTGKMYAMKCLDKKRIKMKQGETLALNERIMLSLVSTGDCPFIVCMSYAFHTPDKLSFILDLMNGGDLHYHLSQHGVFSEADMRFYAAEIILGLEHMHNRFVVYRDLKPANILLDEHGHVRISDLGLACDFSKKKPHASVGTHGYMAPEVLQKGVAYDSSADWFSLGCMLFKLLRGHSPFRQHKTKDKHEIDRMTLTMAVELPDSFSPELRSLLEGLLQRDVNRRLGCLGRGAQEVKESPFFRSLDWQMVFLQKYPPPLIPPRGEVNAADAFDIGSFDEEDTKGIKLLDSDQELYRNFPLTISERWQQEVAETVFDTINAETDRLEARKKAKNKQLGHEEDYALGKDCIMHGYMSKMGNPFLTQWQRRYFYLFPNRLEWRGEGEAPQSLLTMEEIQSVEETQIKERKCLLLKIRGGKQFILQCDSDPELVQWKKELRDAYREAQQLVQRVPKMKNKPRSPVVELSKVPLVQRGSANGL
CAL PDZ FP-1: CAL PDZ peptide-binding inhibitors, primary screen, biochemical, fluorescence polarization, Cer-tagged CAL PDZ, HTS; actives 0.02% (n = 330,000); Golgi-associated PDZ and coiled-coil motif-containing protein (Homo sapiens), Q9HD26; AID 504414, 2011; purified CAL PDZ, TMR-peptide fluorescence polarization, 1 h; inhibition, % at 20 µM;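 active = highest replicate inhibition of at least 40%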
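Material: tagged CAL PDZ protein CerCALP, purified; buffer or medium: sodium phosphate/NaCl buffer pH 7.4 with TCEP, IgG, Thesit; also added: fluorescent TMR peptide probe; schedule: 1 h incubation at room temperature before polarization reading; technique: fluorescence polarization from S- and P-plane intensities, G-factor corrected; control set: unlabelled peptide and DMSO controls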
CAL PDZ FP-2: untagged CAL PDZ binding inhibitors, primary screen, biochemical, fluorescence polarization, HTS; Golgi-associated PDZ and coiled-coil motif-containing protein (Homo sapiens), Q9HD26; purified CAL PDZ, TMR-peptide fluorescence polarization, 1 h; inhibition, % at 24.9 µM; actives 0.92% (n = 300,000); AID 602252, 2012;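 active = mean inhibition of at least 30% with at least half of replicates also reaching 30%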
GRK2 CP1: GRK2 aptamer-displacing inhibitors, retest, confirmation, biochemical, cherry pick 1, bead flow cytometry; bead-bound GRK2, FAM-aptamer displacement; actives 4% (n = 2,000); aptamer displacement, % at 10 µM; shares compounds with GRK2 aptamer HTS;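 active = aptamer displacement above 40%, near three times the noise of non-fluorescent compounds, on plates passing quality checks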;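 note: negative values mostly reflect intrinsic compound fluorescence rather than true enhancement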
Aptamer quench: quenches fluorescent RNA aptamer, GRK2 hit artifact; 110 tested, under 10 active; fluorescence change (kMESF span), kMESF (test concentration not listed); shares compounds with GRK2 aptamer HTS; Fluorescent RNA aptamer beads, quenching, flow cytometry; hits give high values;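 active = compounds whose bead fluorescence drops by more than 37 kMESF across the dose range, marking them as dye quenchers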
Aptamer quench SP: aptamer fluorescence quenching in GRK2 counter-screen | shares compounds with GRK2 aptamer HTS | Carboxyfluorescein RNA aptamer on beads, flow cytometry quenching; hits give low values | fluorescence response (% of DMSO), % at 10 µM | 2,000 tested, under 10 active;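 active = compounds that quench the bead-bound fluorescent RNA probe, cutting fluorescence to under half of the solvent control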;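 note: counterscreen run without GRK2 so only probe quenching by compound is measured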
Each line names hits and unclear results; the compound was inactive in the other large screens (follow-up assays come after a bar, where shown). In the library only some 1.8% were active in any assay of this set; here they are far more common.

COc1cccc(/C=N/NC(=O)COc2cccc3cccnc23)c1O	none (no result: CAL PDZ FP-2)
CCN=C1S/C(=C\c2ccc(-c3cccc(C(=O)O)c3)o2)C(=O)N1CC	none (no result: DDE Tn7 FP inh, Tn6 DDE FP) | GRK2 CP1 inactive | Aptamer quench SP inactive
O=C(CSc1cccc2cccnc12)N/N=C/c1ccc(O)cc1	none
Cc1ccc2cccc(N=Cc3c(C)[nH]n(-c4ccccc4)c3=O)c2n1	none | GRK2 CP1 inactive | Aptamer quench SP inactive
Cc1ccc(NC(=S)N(Cc2ccco2)C2CCN(C(C)C)CC2)cc1	none
CN(C)S(=O)(=O)n1cnc(C(CCO)c2ncn(S(=O)(=O)N(C)C)c2CCCO)c1 (stereo not drawn)	none | GRK2 CP1 inactive | Aptamer quench SP 22
Cc1ccc(N(CC(=O)NCCSCc2ccco2)S(C)(=O)=O)cc1	none
CCc1ccc(CN(C)CC(=O)Nc2ccc(S(=O)(=O)N3CCOCC3)cc2)cc1	GRK2 aptamer HTS 99 | GRK2 CP1 inactive | Aptamer quench SP inactive
COc1cccc(CNc2ccc3[nH]c(=O)[nH]c3c2)c1OCc1ccccc1F	GRK2 aptamer HTS 91 | GRK2 CP1 inactive | Aptamer quench SP inactive
O=C(C[C@H]1C[C@@H]2c3cc(NC(=O)CC4CC4)ccc3O[C@@H]2[C@H](CO)O1)NCc1ccccc1	none (no result: DDE Tn7 FP inh, Tn6 DDE FP, GRK2 aptamer HTS, CAL PDZ FP-1, CAL PDZ FP-2)
Cc1cc(C)n(CC(=O)c2ccc(Br)cc2)c(=O)c1C#N	GRK2 aptamer HTS 71.0 (no result: CAL PDZ FP-2) | GRK2 CP1 inactive | Aptamer quench SP inactive
C#CCn1c(=O)cc(C)c2ccccc21	GRK2 aptamer HTS 47 | GRK2 CP1 inactive | Aptamer quench SP inactive
COC(=O)C1=C(C)N=c2s/c(=C/c3cccs3)c(=O)n2C1c1cccs1 (stereo not drawn)	GRK2 aptamer HTS 56 | GRK2 CP1 inactive | Aptamer quench SP inactive
C=CCn1c(CNC(=O)c2ccco2)nnc1SCC(=O)c1ccccc1	GRK2 aptamer HTS 80 | GRK2 CP1 inactive | Aptamer quench SP inactive
O=C(O)c1cc(O)c2c(c1)[C@H]([C@H]1c3cc(C(=O)O)cc(O)c3C(=O)c3c(O[C@@H]4O[C@H](CO)[C@@H](O)[C@H](O)[C@H]4O)cccc31)c1cccc(OC3O[C@H](CO)[C@@H](O)[C@H](O)[C@H]3O)c1C2=O (stereo partly drawn)	GRK2 aptamer HTS 99 | GRK2 CP1 inactive | Aptamer quench SP inactive
O=S(=O)(Nc1cccc(-c2cn3cccnc3n2)c1)c1ccccc1	none (no result: CAL PDZ FP-2)
COC(=O)c1ccc(N2CCc3ccccc32)c([N+](=O)[O-])c1	GRK2 aptamer HTS 52 | GRK2 CP1 inactive | Aptamer quench SP inactive
Cc1cccc(N2CC(C(=O)Nc3cccc(S(=O)(=O)N4CCCCC4)c3)CC2=O)c1C (stereo not drawn)	none | GRK2 CP1 inactive | Aptamer quench SP inactive
COc1ccc(O)c(/C=N/NC(=O)c2cc(=O)[nH]c3ccccc23)c1	GRK2 aptamer HTS 68.0 | GRK2 CP1 inactive | Aptamer quench SP inactive
Cc1ccc(S(=O)(=O)NCCOC(=O)Nc2sc(=S)n(C)c2C)cc1	GRK2 aptamer HTS 96.0 | GRK2 CP1 inactive | Aptamer quench SP inactive
CCOC(=O)C1=CN(Cc2ccco2)S(=O)(=O)N(C)C1c1ccccc1 (stereo not drawn)	none
COc1ccc(NC(=O)Nc2ccc3c(c2)C(=O)N([C@@H](C)CO)C[C@H](C)[C@@H](CN(C)C)OCCCC[C@@H](C)O3)cc1	none (no result: DDE Tn7 FP inh, Tn6 DDE FP, GRK2 aptamer HTS, CAL PDZ FP-1, CAL PDZ FP-2)
